MrgX1 antagonist = antagonists of human MrgX1 receptor. MRGX1-HEK293 calcium flux, Fluo-4, BAM8-22 antagonism; active compounds read low. AID 588676. B-score at 10 µM. 310,000 compounds, 1.3% hits;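 active = calcium-response B-score plate-corrected more than 3 library SD below zero, starting fluorescence within 5 deviations, no agonist response on first addition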;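 note: peak minus trough fluorescence over baseline after final BAM8-22 challenge near maximal dose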
Target sequence (Q96LB2 whole entry, looked up): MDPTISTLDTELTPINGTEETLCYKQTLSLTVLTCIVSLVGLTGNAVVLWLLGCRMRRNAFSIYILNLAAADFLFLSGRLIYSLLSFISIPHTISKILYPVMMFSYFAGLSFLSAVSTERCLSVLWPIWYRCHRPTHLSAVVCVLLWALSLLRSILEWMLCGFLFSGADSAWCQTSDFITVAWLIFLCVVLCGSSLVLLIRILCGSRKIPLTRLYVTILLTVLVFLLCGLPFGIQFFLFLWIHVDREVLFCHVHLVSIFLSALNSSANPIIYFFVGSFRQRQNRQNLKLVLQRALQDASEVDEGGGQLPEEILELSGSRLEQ
RGS4 act = potentiators or activators of RGS4. HEK293 M3R/inducible RGS4, carbachol calcium flux Fluo4; active compounds read low. B-score at 10 µM. 310,000 compounds, 0.92% hits. AID 463111;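 active = B-score of the integrated calcium signal more than 4 SD below the library mean, with starting fluorescence not abnormally high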;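 note: negative B-score means reduced calcium response which marks RGS4 activation or potentiation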
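test system = M3R-expressing HEK293 line, RGS4 induced by doxycycline | probe or stimulus = carbachol at ECmax as muscarinic agonist stimulus | timing = dye loading 30 min 37 °C, buffer rest 30 min RT | signal = calcium dye Fluo4 fluorescence | evaluation = B score from integrated fluorescence ratio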
MrgX1 agonist = activates human MrgX1 receptor signaling; MrgX1-HEK293 cells, Fluo-4 calcium fluorescence, agonist mode; active compounds read high; Q96LB2; AID 588627; B-score at 10 µM; 310,000 compounds, 0.44% hits;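 active = calcium response B-score plate-corrected fluorescence ratio at least 3 library SD, with starting fluorescence B-score inside 5 SD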
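Material: MrgX1-expressing HEK293 cells / Dosing: compound as first of three additions / Incubation: overnight seeding, then 1 h dark dye loading / Signal: Fluo-4 NW calcium fluorescence / Evaluation: B-scored fluorescence response ratio / Benchmarks: positive and negative control wells on each plate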
RGS4 inh = human RGS4 inhibition | HEK293 M3R/RGS4 inducible, Fluo-4 calcium flux; active compounds read high; triggered by carbachol at its EC20 | 310,000 compounds, 0.45% hits | P49798 | B-score at 10 µM;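 active = B-score, a plate-corrected calcium signal, over three deviations above library mean, with baseline fluorescence within five deviations of library mean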;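 note: RGS4 expression induced by doxycycline in cells with stable M3 receptor; B-score is computed from the integrated fluorescence ratio over baseline after carbachol; higher B-score means a larger calcium signal and so more RGS4 inhibition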
Target sequence (P49798 whole entry, looked up): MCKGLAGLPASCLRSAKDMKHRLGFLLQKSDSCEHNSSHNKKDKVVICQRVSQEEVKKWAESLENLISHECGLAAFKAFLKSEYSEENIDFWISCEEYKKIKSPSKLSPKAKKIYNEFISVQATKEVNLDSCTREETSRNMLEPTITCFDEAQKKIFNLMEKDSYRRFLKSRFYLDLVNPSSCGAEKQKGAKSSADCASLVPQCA
MrgX1 allo act = allosterically activates human MrgX1 receptor signaling; AID 588675; 310,000 compounds, 0.63% hits; B-score at 10 µM; MrgX1-HEK293, Fluo-4 calcium flux, FDSS; active compounds read high; Q96LB2;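 active = plate-corrected calcium response at least 3 library SD above typical, normal starting fluorescence, not activating the receptor alone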;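 note: compound read alongside a low EC10 to EC30 dose of BAM8-22 agonist; peak minus trough fluorescence over baseline measured at the second addition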
RGS4 inh valid = RGS4 inhibitor validation; calcium response, % at 10 µM; HEK293 M3R/RGS4, carbachol calcium Fluo-4 fluorescence; carbachol added at its EC20; 0 = buffer wells, 100 = carbachol control; shares compounds with RGS4 inh; 1,700 compounds, 65% hits;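 active = duplicate-averaged calcium response above the buffer-only control mean plus 5 SD of those controls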;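 note: integrated fluorescence ratio F max minus min over baseline F0; higher response in RGS4-induced cells means RGS4 inhibition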
RGS4 uninduced = non-induced cell nonspecific activity of RGS4 inhibitors | HEK293 M3R non-induced, carbachol calcium Fluo-4; submaximal (EC20) carbachol stimulus; buffer wells 0%, carbachol control wells 100% | shares compounds with RGS4 inh | 1,900 compounds, 20% hits | AID 493000 | activity (percent), % at 10 µM; call rule not given here;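 note: RGS4 induction absent so cells express M3R without RGS4; higher means more calcium signal and flags a non-specific hit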
RGS4 inh ctr2 = second counter-screen for RGS4 inhibitors: non-induced cells without carbachol | shares compounds with RGS4 inh | HEK293 M3R/RGS4 non-induced, Fluo-4 calcium, no carbachol; normalised: buffer wells 0%, carbachol wells 100% | calcium response (agonist-mode artifact), % at 10 µM | 1,900 compounds, 22% hits;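 active = duplicate-averaged calcium rise in uninduced cells above buffer wells' mean plus 5 SD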
Of the large screens only hits and unclear results are named; the others gave an inactive call (follow-up assays come after a bar, where shown). Compounds with a hit are over-represented: about 3.5% of the library has one in this group of screens.

COc1ccc2ncc(OC(C)=O)cc2c1	none
N#C/C(=C\c1cccc([N+](=O)[O-])c1)c1nnc2n1CCCCC2	RGS4 inh 6.1 | RGS4 inh valid 16% | RGS4 uninduced inactive | RGS4 inh ctr2 inactive
COc1nc(N)nc(NC(=O)c2cccs2)c1N=O	RGS4 inh 8.09 | RGS4 inh valid 16.0% | RGS4 uninduced inactive | RGS4 inh ctr2 inactive
CCOc1ccc(S(=O)(=O)NCCC(=O)NCC(c2ccc(OC)cc2)N2CCCCC2)cc1 (stereo not given)	none
COc1ccccc1N1CCN(C(=O)c2ccc3c(=O)n(Cc4ccc5c(c4)OCO5)c(=O)[nH]c3c2)CC1	none
Cc1nnc(Sc2cc(NCCO)c([N+](=O)[O-])c3nonc23)s1	none (no result: MrgX1 antagonist, MrgX1 agonist, MrgX1 allo act) | RGS4 inh valid inactive | RGS4 uninduced inactive | RGS4 inh ctr2 inactive
COc1ccc(-c2csc(Nc3ccc(S(=O)(=O)Nc4cc(OC)nc(OC)n4)cc3)n2)cc1	RGS4 inh 5.71 | RGS4 inh valid 18.0% | RGS4 uninduced inactive | RGS4 inh ctr2 inactive
COc1nn(-c2ccccc2)c(=O)c(Cl)c1Cl	RGS4 inh 5 | RGS4 inh valid 10% | RGS4 uninduced inactive | RGS4 inh ctr2 inactive
COc1cccc(Sc2cc(N3CCOCC3)nc(-c3ccccc3)n2)c1	RGS4 inh 8.8 | RGS4 inh valid 34% | RGS4 uninduced inactive | RGS4 inh ctr2 inactive
Cc1cccc(CS(=O)(=O)c2nnc([C@H](Cc3ccccc3)NC(=O)OC(C)(C)C)o2)c1	none
COc1ccc(Cl)cc1NC(=O)c1cc(-c2ccc(C)cc2O)n[nH]1	none | RGS4 uninduced inactive | RGS4 inh ctr2 inactive
CCOCCCNC(=O)CN1C(=O)COc2ccc(S(=O)(=O)N3CCC(C)CC3)cc21	none | RGS4 inh valid inactive | RGS4 uninduced inactive | RGS4 inh ctr2 inactive
CCn1cc(/C=N\NC(=O)C2(C)CC2(Cl)Cl)c(C)n1 (stereo not given)	none
COC(=O)c1c([N+](=O)[O-])c(OC)c(OC)c(OC)c1[N+](=O)[O-]	none
CC(=O)n1cc(C(C[N+](=O)[O-])SCCN)c2ccccc21 (stereo not given)	MrgX1 agonist 58, RGS4 inh 4.7 | RGS4 inh valid 55% | RGS4 uninduced inactive | RGS4 inh ctr2 34%
CSc1nc(-c2ccc(Cl)cc2)nn1C(=O)c1ccco1	RGS4 inh 5.6 | RGS4 inh valid inactive | RGS4 uninduced inactive | RGS4 inh ctr2 inactive
CCOC(=O)C1CCCN(C(=O)c2ccc([N+](=O)[O-])c(C)c2)C1 (stereo not given)	none
COc1ccccc1NC(=O)c1cc2ccc(O)cc2o/c1=N\O	none | RGS4 inh valid inactive | RGS4 uninduced inactive | RGS4 inh ctr2 inactive
CCCCC(=O)Nc1cc(C(=O)NCCc2ccccc2)ccc1Cl	none
CCCn1c2ccccc2c2nnc(SCCN3CCOCC3)nc21	none
CCOC(=O)N1CCN(Cc2nc3cc(NC(=O)c4ccco4)ccc3n2C)CC1	none
COc1cccc(-n2cc(C(=O)NC(C)C)c3ccccc3c2=O)c1	none
CCSCc1nnc(SCC(=O)Nc2nccs2)n1CC	none
c1ccc(-c2nc(NCc3cccnc3)c3ccccc3n2)cc1	none | RGS4 inh valid inactive | RGS4 uninduced inactive | RGS4 inh ctr2 inactive
CCOC(=O)c1sc(N2C(=O)C(O)=C(C(=O)c3ccco3)C2c2cccc([N+](=O)[O-])c2)nc1C (stereo not given)	none | RGS4 inh valid inactive | RGS4 uninduced inactive | RGS4 inh ctr2 inactive
COC(=O)/C=c1\sc2ncnn2c1=O	RGS4 inh 11.4 | RGS4 inh valid inactive | RGS4 uninduced inactive | RGS4 inh ctr2 inactive
CCCn1nc(NS(C)(=O)=O)c2cc3cccc(C)c3nc21	none
Cc1ccc(S(=O)(=O)c2nc(S(=O)(=O)c3ccc(C)cc3)c(N3CCN(CCO)CC3)s2)cc1	none
Cc1ccc(S(=O)(=O)/N=C2\CN(C)C(=O)N2C)cc1	none
Nc1c2c(nc3ccc(Br)cc13)N(c1ccccc1)CC2	none (no result: RGS4 act, RGS4 inh)
Cc1cc(=O)n2nc(N3CCC(C(=O)NCc4cccc(Cl)c4)CC3)sc2n1	none
COc1ccc(S(=O)(=O)NC(CCSC)C(=O)NC2CCCCC2)cc1 (stereo not given)	RGS4 inh 5.15 | RGS4 inh valid inactive | RGS4 uninduced inactive | RGS4 inh ctr2 inactive
CCOc1ccc(C(=O)NCC(=O)Nc2ccc(N3CCOCC3)cc2)cc1OCC	none
N#Cc1c(NC(=O)CSc2ncn[nH]2)sc2c1CCCC2	RGS4 inh 5.1 | RGS4 inh valid 8.5% | RGS4 uninduced inactive | RGS4 inh ctr2 inactive
O=S(=O)(Nc1ccc(S(=O)(=O)Nc2nccs2)cc1)c1ccc2c(c1)OCCO2	none | RGS4 inh valid inactive | RGS4 uninduced inactive | RGS4 inh ctr2 inactive
CCOC(=O)c1c(NC(=O)c2nn(CC)cc2Br)sc(C)c1C	none
O=C(NCCCN1CCOCC1)C(=O)N/N=C/c1ccc2c(c1)OCO2	none
CCn1c(/N=C/c2c[nH]c3ccccc23)nc2ccccc21	none | RGS4 uninduced inactive | RGS4 inh ctr2 inactive
Cc1ccc(-n2ncc3c(=O)[nH]c(SCC(=O)N4CCCc5ccccc54)nc32)cc1	none | RGS4 uninduced inactive | RGS4 inh ctr2 inactive
C=CCn1c(SCC(=O)N2CCc3ccccc3C2)nc2sc(CC)cc2c1=O	none
CCOc1ccc(N2C(=O)CC(Sc3ncccn3)C2=O)cc1 (stereo not given)	none
O=S(=O)(NC1=NCCC1)c1ccc(F)cc1F	none
O=C(Nc1cccc(C(=O)N2CCCc3ccccc32)c1)c1ccccc1	none
O=C1Nc2ccccc2C1=Nc1cccc(Cl)c1	MrgX1 agonist 50.6, RGS4 inh 41.3 | RGS4 inh valid 28.0% | RGS4 uninduced 54.5% | RGS4 inh ctr2 16.0%
Cc1ccc(-c2cc(C(=O)N/N=C/c3c[nH]c4ccccc34)[nH]n2)cc1	none (no result: MrgX1 antagonist, MrgX1 agonist, MrgX1 allo act) | RGS4 inh valid inactive | RGS4 uninduced inactive | RGS4 inh ctr2 inactive
COc1cccc(/C=C/c2[nH]c(=O)[nH]c(=O)c2[N+](=O)[O-])c1O	RGS4 inh 5.3 | RGS4 inh valid 17% | RGS4 uninduced inactive | RGS4 inh ctr2 inactive
COc1ccccc1CNC(=O)Cn1cccc1C(=O)c1ccccc1	none
CN1CCC(=O)N(CCSc2ccc(Br)cc2)CC1	none
